Assay results published in ChEMBL document CHEMBL1770060, “Diaryl urea analogues of SB-334867 as orexin-1 receptor antagonists” (Bioorg Med Chem Lett, 2011).
Calls of active or inactive are those of the source. The calls are words filed in the database; no cut-off is given here.

Legend:
[1] = Selectivity ratio of Ke for OX2 receptor to Ke for OX1 receptor
[2] = target: T1, Orexin/Hypocretin receptor type 1 (Homo sapiens) (UniProt O43613); experiment: Agonist activity at OX1 receptor expressed in CHO cells at 10 uM by FlexStation assay; assay type: functional, cell-based
T1 sequence (whole entry): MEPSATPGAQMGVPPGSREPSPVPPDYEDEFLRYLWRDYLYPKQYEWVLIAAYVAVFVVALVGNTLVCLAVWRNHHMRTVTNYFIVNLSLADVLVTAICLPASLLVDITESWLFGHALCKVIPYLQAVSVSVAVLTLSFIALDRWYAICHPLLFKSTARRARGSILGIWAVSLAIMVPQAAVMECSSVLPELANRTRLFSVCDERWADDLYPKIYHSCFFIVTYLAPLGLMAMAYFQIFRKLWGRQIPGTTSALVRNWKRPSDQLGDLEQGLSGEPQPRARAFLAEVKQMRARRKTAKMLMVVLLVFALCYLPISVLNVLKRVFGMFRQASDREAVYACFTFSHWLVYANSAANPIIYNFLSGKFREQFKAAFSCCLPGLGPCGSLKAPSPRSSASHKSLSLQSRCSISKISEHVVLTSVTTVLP
Procedure, shortened: (§1)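 Separate cell lines stably expressing OX1 or OX2 receptor were loaded with calcium-sensitive dye for 1 h. Compounds were tested alone at 10 µM for intrinsic agonist activity, read as a rise in fluorescence (intracellular calcium) on the FlexStation.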

[3] = target: T2, Orexin receptor type 2 (Homo sapiens) (UniProt O43614); experiment: Agonist activity at OX2 receptor expressed in CHO cells at 10 uM by FlexStation assay; assay type: functional, cell-based; procedure, shortened: as §1
T2 sequence (whole entry): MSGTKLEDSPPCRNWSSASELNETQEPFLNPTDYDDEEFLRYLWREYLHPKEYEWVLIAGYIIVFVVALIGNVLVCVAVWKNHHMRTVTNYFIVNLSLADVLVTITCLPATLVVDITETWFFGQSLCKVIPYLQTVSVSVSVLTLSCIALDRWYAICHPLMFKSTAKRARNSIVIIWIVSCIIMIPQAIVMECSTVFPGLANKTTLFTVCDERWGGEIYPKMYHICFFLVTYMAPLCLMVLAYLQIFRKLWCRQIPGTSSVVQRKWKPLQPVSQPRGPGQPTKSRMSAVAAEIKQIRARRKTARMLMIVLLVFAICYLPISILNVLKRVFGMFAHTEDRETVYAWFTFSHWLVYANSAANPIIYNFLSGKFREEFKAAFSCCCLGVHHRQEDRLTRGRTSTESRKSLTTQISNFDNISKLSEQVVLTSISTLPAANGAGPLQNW

[4] = target: T1, Orexin/Hypocretin receptor type 1 (Homo sapiens); experiment: Antagonist activity at OX1 receptor expressed in CHO cells assessed as inhibition of orexin-A-induced calcium mobilization by FlexStation assay; assay type: functional, cell-based
Procedure, shortened: (§2)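 Cells stably expressing OX1 or OX2 receptor, dye-loaded 1 h. EC50s came from a three-parameter logistic fit. Ke = [L]/(DR−1), DR = A'/A. Duplicates; ≥3 (OX1) or ≥2 (OX2) independent experiments.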

[5] = target: T2, Orexin receptor type 2 (Homo sapiens); experiment: Antagonist activity at OX2 receptor expressed in CHO cells assessed as inhibition of orexin-A-induced calcium mobilization by FlexStation assay; assay type: functional, cell-based; procedure, shortened: as §2

Compound | Ratio Ke [1] | Activity [2] | Activity [3] | Ke [4] [nM] | Ke [5] [nM]
COc1ccc(NC(=O)Nc2ccnc3c(F)cccc23)cc1OC | > 10 | inactive | inactive | 965 | > 10000
O=C(Nc1ccc2c(c1)OCO2)Nc1ccnc2c(F)cccc12 |  | inactive | inactive | 13.4 | 1620
Cc1nc2ccc(NC(=O)Nc3ccnc4cccnc34)cc2o1 | 50 | inactive | inactive | 45 | 1190
CN(C)c1ccc(CC(=O)Nc2ccnc3c(F)cccc23)cc1 |  | inactive | inactive | > 10000 | > 10000
